10 molecules from ChEMBL document CHEMBL1155880, “Slow self-activation enhances the potency of viridin prodrugs” (J Med Chem, 2008) can be followed below.

Structures are written as SMILES. pIC50: −log10 of the molar value. Where only a bound is given, the exact number is not on record here.

Data set [1] is described as follows: Chemical stability assessed as half-times of wortmannin formation at pH 6.8 in phosphate buffer saline. Type of data set: physicochemical. In a few lines: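 Compounds were incubated at 1.5 mM Wm equivalents in PBS, pH 6.8, 37°C. Wm (or NBD-Wm) formation was followed by reverse-phase C18 HPLC with methyl-4-hydroxybenzoate as internal standard. For NBD derivatives, 10% acetonitrile and 5% DMSO were added to keep the released product in solution. Half-lives of formation were derived from this.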

Data set [2] relates to A549. Description: Antiproliferative activity against human A549 cells after 48 hrs by SRB method. Type of data set: functional, cell-based. To be noted: A549, 48 h. (The SRB assay estimates cell density from bound dye.)
The test system of data set [3] is A549. Description: Cellular uptake in human A549 cells at 10 uM by FACS relative to initial rate. Format: ADME, cell-based. Particulars: a549, 10 µM. The method in brief: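 A549 cells incubated with 10 μM NBD-labelled compound for varying times, then detached with trypsin and analysed by FACS. Fluorescence over time is expressed as relative cellular fluorescence: the geometric mean of exposed cells divided by the geometric mean of unexposed cells.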
(In general: Flow cytometry measures light scatter and fluorescence of single cells or particles in a stream.)

One may read the pIC50 as the negative decadic logarithm of the IC50, by convention in mol/L. A high value points to a small IC50.

As to `COC[C@H]1OC(=O)/C(=C\NCCCCC(=O)O)C2=C(O)C(=O)C3=C([C@H](OC(C)=O)C[C@]4(C)C(=O)CC[C@@H]34)[C@]21C`, the Activity in data set [1] is over 100 h. Also, the pIC50 in the data set with A549 [2] was 4.55.

For the molecule `COC[C@H]1OC(=O)/C(=C\NCCCCCC(=O)O)C2=C(O)C(=O)C3=C([C@H](OC(=O)CCCCN(C)c4ccc([N+](=O)[O-])c5nonc45)C[C@]4(C)C(=O)CC[C@@H]34)[C@]21C`, the Drug uptake with A549 [3] is 0.0271. For the same molecule, the Activity in data set [1] is over 100 h. This molecule also gave a pIC50 with A549 [2] of 4.31.

Regarding `COC[C@H]1OC(=O)/C(=C\N2CCCC2C(=O)O)C2=C(O)C(=O)C3=C([C@H](OC(C)=O)C[C@]4(C)C(=O)CC[C@@H]34)[C@]21C` (stereo partly drawn), in data set [1], the Activity was determined as 9.9 h. The molecule further gave a pIC50 with A549 [2] of 5.75.

`COC[C@H]1OC(=O)/C(=C\N(C)CCCCCC(=O)O)C2=C(O)C(=O)C3=C([C@H](OC(=O)CCCCN(C)c4ccc([N+](=O)[O-])c5nonc45)C[C@]4(C)C(=O)CC[C@@H]34)[C@]21C`: the Drug uptake with A549 [3] was determined as 0.187. Moreover, the Activity in data set [1] turned out to be 8 h. In the data set on A549 [2], the pIC50 was 5.41.

`COC[C@H]1OC(=O)/C(=C\N(C)CCCCCC(=O)O)C2=C(O)C(=O)C3=C([C@H](OC(C)=O)C[C@]4(C)C(=O)CC[C@@H]34)[C@]21C`: the Activity in data set [1] is 8.7 h. In addition, in the data set on A549 [2], the pIC50 was 6.02.

For `COC[C@H]1OC(=O)c2coc3c2[C@@]1(C)C1=C(C3=O)[C@@H]2CCC(=O)[C@@]2(C)C[C@H]1OC(=O)CCCCN(C)c1ccc([N+](=O)[O-])c2nonc12`, the Drug uptake with A549 [3] is given as 1. Also, the pIC50 with A549 [2] was 4.91.

`COC[C@H]1OC(=O)/C(=C\N(C)c2ccncc2)C2=C(O)C(=O)C3=C([C@H](OC(C)=O)C[C@]4(C)C(=O)CC[C@@H]34)[C@]21C` gave a Drug uptake in the data set on A549 [3] of 1. For the same molecule, the Activity in data set [1] came out at 2.3 h. This molecule gave a pIC50 in the data set with A549 [2] of 5.01.

Regarding `COC[C@H]1OC(=O)/C(=C\NCCCCC(NC(C)=O)C(=O)O)C2=C(O)C(=O)C3=C([C@H](OC(C)=O)C[C@]4(C)C(=O)CC[C@@H]34)[C@]21C` (stereo partly drawn), in data set [1], the Activity is over 100 h. The pIC50 with A549 [2] is 4.53.

Molecule `COC[C@H]1OC(=O)/C(=C\N(C)c2ccncc2)C2=C(O)C(=O)C3=C([C@H](OC(=O)CCCCN(C)c4ccc([N+](=O)[O-])c5nonc45)C[C@]4(C)C(=O)CC[C@@H]34)[C@]21C` gave a Drug uptake with A549 [3] of 1.199. The Activity in data set [1] stood at 1.87 h. The molecule also gave a pIC50 in the data set with A549 [2] of 5.00.

`COC[C@H]1OC(=O)c2coc3c2[C@@]1(C)C1=C(C3=O)[C@@H]2CCC(=O)[C@@]2(C)C[C@H]1OC(C)=O` [WORTMANNIN] had a pIC50 in the data set on A549 [2] of 4.94.
